Screening data deposited in PubChem by several laboratories.
A selection: hits, their analogues and other compounds. The true share with any hit is near 2.5%.
Vif imaging – HIV Vif inhibition | HEK293T cells, Vif self-association by quenched fluorescence, imaging, 24 h | inhibition, % at 7.49 µM | 0.35% of 340,000 active | AID 602346; in the data active = inhibition above about 50%, passing the limit was not always enough; inconclusive = no clear call, values can overlap the other calls; inactive = below about 31%
SMARCA2 act – SMARCA2 function activation, primary screen; MG213 cells, MMTV-luciferase reporter, dexamethasone, overnight; activation, % at 9.1 µM; AID 652017; 1% of 370,000 active; in the data active = activation above about 7.8%;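 also: 0% = vehicle wells and 100% = reference activator wells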
SR-BI uptake up – activators of SR-BI mediated HDL lipid uptake; AID 504775; activation, % at 12.5 µM; CHO ldlA[mSR-BI] cells, DiI-HDL uptake fluorescence, 3 h; 100 = double the neutral-control signal; 0.096% of 320,000 active;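 active = mean replicate activation of at least 60% and every replicate at or above 60%; inconclusive = mean or all-replicate condition met, but not both; inactive = mean below 60% and not all replicates reaching 60%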;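 also: 0% = median plate neutral-control signal and 100% = twice that signal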
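Test system: SR-BI-overexpressing, LDLR-lacking CHO cells; Also added: labelled HDL, 10 µg/mL; Measured by: bottom-read cell fluorescence after medium removal, ex 550/em 595 nm; Timing: 3 h uptake period with compound, 37 °C; Buffer or medium: F12, 0.5% BSA, 25 mM HEPES; Doses: single compound concentration, delivered by pin transfer.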
SR-BI HDL uptake – mouse SR-BI HDL lipid transfer inhibition | AID 488896 | ldlA[mSR-BI] CHO cells, DiI-HDL uptake fluorescence, 3 h | 0.96% of 320,000 active | Q61009 | inhibition, % at 12.5 µM;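 active = mean replicate inhibition of at least 70% and a set share of replicates each scoring 70 or more; inconclusive = meets just one of the two criteria; inactive = fails both criteria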;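 also: 0% = median of neutral control wells and 100% = median of positive control wells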
Target sequence (Q61009 whole entry, looked up): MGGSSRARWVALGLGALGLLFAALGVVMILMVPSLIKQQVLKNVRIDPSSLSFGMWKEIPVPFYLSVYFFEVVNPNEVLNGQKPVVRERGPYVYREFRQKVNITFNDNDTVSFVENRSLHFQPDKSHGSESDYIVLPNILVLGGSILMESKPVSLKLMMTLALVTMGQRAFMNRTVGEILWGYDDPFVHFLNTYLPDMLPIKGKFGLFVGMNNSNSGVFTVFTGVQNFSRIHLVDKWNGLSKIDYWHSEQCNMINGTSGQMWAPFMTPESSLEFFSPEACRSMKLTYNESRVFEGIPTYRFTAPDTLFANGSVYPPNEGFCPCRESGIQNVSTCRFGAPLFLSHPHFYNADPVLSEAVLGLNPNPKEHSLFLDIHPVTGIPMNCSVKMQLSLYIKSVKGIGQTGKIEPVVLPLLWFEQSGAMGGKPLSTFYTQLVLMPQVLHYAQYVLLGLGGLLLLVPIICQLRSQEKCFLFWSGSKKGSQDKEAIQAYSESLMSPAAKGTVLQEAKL
TAG inh – inhibitors of triacylglycerol accumulation; H9c2 cells, Nile Red lipid (TAG) fluorescence; cells loaded with 200 µM oleic acid; 0.66% of 230,000 active; inhibition, % at 12.5 µM;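 active = pattern-corrected inhibition of lipid staining of at least 50% with the nuclear-stain viability signal not falling by more than 50%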;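 also: 0% = DMSO wells and 100% = triacsin C control wells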
H9c2 TAG conf – confirmation of triacylglycerol accumulation inhibitors. shares compounds with TAG inh. H9c2 lipid accumulation, Nile Red fluorescence; cells loaded with 200 µM oleic acid. inhibition, % at 12.5 µM. 71% of 990 active. AID 651629;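 active = mean inhibition across replicates of 40% or more; inactive = mean inhibition below 40%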;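 also: plate controls were DMSO only wells for no effect and Triacsin C treated wells for full effect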
The depositor's hits bear a star.

How did COc1cc(C#Cc2c(-c3cncn3C)n(C)c3ccc(-c4ccc5cc[nH]c5c4)cc23)cc(OC)c1 do in these assays?
Vif imaging: 11; SMARCA2 act: 0; SR-BI uptake up: -6; SR-BI HDL uptake: 6; TAG inh: 82*; H9c2 TAG conf: 74*

Results for O=C(Nc1ccc(S(=O)(=O)N2CCOCC2)cc1)c1ccc([N+](=O)[O-])s1 ?
Vif imaging: -5; SMARCA2 act: -2; SR-BI uptake up: -9; SR-BI HDL uptake: 9; TAG inh: 94*; H9c2 TAG conf: 89*

What do the screens show for `O=C(N[C@H](C(=O)N1CCC[C@H]1C(=O)NC1CCCC1)C1CCCCC1)c1ccccn1`?
SMARCA2 act: 2

How did CCCN(CCC)CCNC(=O)c1cc2c(=O)n(CC)c3ccccc3c2s1 do in these assays?
Vif imaging: -13; SMARCA2 act: 4; SR-BI uptake up: -21; SR-BI HDL uptake: 21; TAG inh: 52*; H9c2 TAG conf: 68*

What do the screens show for `CCOC(=O)CN1C(=O)[C@]2(OCCC=C[C@H]2C)c2c(Br)cccc21`?
SMARCA2 act: -1

How did Cc1cccc(N2CCN(C(=O)CCCn3c(=S)[nH]c4cc5c(cc4c3=O)OCO5)CC2)c1C do in these assays?
Vif imaging: -37; SMARCA2 act: -3; SR-BI uptake up: -34; SR-BI HDL uptake: 34; TAG inh: 54*; H9c2 TAG conf: 38

Results for CC(=O)c1cc(Cl)ccc1OCc1cccc(S(=O)(=O)N2CCOCC2)c1 ?
Vif imaging: -15; SMARCA2 act: 0; SR-BI uptake up: -17; SR-BI HDL uptake: 17; TAG inh: -15

How did COc1ccc(C(=O)Nc2ccc(N3CCN(C)CC3)cc2)cc1 do in these assays?
Vif imaging: 24; SMARCA2 act: 6; SR-BI uptake up: 13; SR-BI HDL uptake: -13

Results for O=C(COC(=O)c1cc([N+](=O)[O-])ccc1N1CCOCC1)Nc1ccc(Cl)cn1 ?
Vif imaging: inconclusive; SMARCA2 act: -1; SR-BI uptake up: -67; SR-BI HDL uptake: 67; TAG inh: 51*; H9c2 TAG conf: 40

What do the screens show for `CCOC(=O)C1=C(C)N(C[C@@H]2CC[C@@H](Cc3ccc(-c4ccccc4)cc3)O2)C(=O)NC1c1cccc2ccccc12` (stereo not given in full)?
Vif imaging: -6; SMARCA2 act: -3; SR-BI uptake up: -11; SR-BI HDL uptake: 11; TAG inh: 78*; H9c2 TAG conf: 78*

What do the screens show for `COc1ccc(-c2nc3ccc(C(=O)NCC(OC)OC)cc3nc2-c2ccc(OC)cc2)cc1`?
Vif imaging: -4; SMARCA2 act: -4; SR-BI uptake up: -51; SR-BI HDL uptake: 51; TAG inh: -1

What do the screens show for `COc1cccc(/C=C2\Sc3ccc(C(=O)NCc4cccnc4)cc3N(C)C2=O)c1`?
Vif imaging: 2; SMARCA2 act: -3; TAG inh: 10

What do the screens show for `Cc1ccc(CN(C(=O)c2csnn2)C(C(=O)NC2CCCC2)c2ccc(C)o2)cc1` (stereo not given)?
Vif imaging: -1; SMARCA2 act: 2; SR-BI uptake up: 23; SR-BI HDL uptake: -23; TAG inh: 51*; H9c2 TAG conf: 42*

What do the screens show for `COc1ccc(C2O[C@@H](C)[C@@H]3C(=O)N4CCc5c([nH]c6ccccc56)[C@@H]4C[C@@H]3N2C)cc1` (stereo not given in full)?
SMARCA2 act: -2

What do the screens show for `COc1ccc2[nH]c3c(c2c1)CCN1C(=O)C(CC(=O)NCC24CC5CC(CC(C5)C2)C4)C[C@H](C(=O)N2CCOCC2)[C@@]31CCC1CCCC1` (stereo not given in full)?
Vif imaging: 0; SMARCA2 act: -4; SR-BI uptake up: 20; SR-BI HDL uptake: -20; TAG inh: 72*; H9c2 TAG conf: 73*

How did COC(=O)[C@]12C[C@H](CC(=O)N3CCCC3)C(=O)N(Cc3cccc4ccccc34)C1=C[C@H](COCc1ccccc1)O[C@@H]2C do in these assays?
SMARCA2 act: -4

Results for O=C(CN1C(=O)CCSc2ccccc21)Nc1cccc(Cl)c1F ?
SMARCA2 act: -4

What do the screens show for `Cc1cc(C)cc(NC(=O)NC2CCN(S(=O)(=O)c3ccc(F)cc3)CC2)c1`?
SMARCA2 act: 0

What do the screens show for `COc1ccc2c(c1)-c1c(ssc1=S)C(C)(C)N2C(=O)CSC1=NCCS1`?
Vif imaging: 3; SMARCA2 act: -2; SR-BI uptake up: -24; SR-BI HDL uptake: 24; TAG inh: -10

How did O=C(C[C@H]1C[C@H](C(=O)N2CCOCC2)[C@@]2(CCC3CCCC3)c3[nH]c4ccc(Cl)cc4c3CCN2C1=O)NCCN1CCOCC1 do in these assays?
Vif imaging: -5; SMARCA2 act: -6; SR-BI uptake up: -1; SR-BI HDL uptake: 1; TAG inh: -6

Results for CCC(C)Nc1nc(-c2cccc(OC)c2O)nc2ccccc12 (stereo not given) ?
SMARCA2 act: -6; SR-BI uptake up: -54; SR-BI HDL uptake: 54; TAG inh: 57*; H9c2 TAG conf: 44*

What do the screens show for `CN(C)CC(O)c1ccc(C=Cc2ccc(Cl)cc2)cc1` (stereo not given)?
Vif imaging: 24; SMARCA2 act: 7; SR-BI uptake up: 0; SR-BI HDL uptake: 0; TAG inh: 73*; H9c2 TAG conf: 44*

Results for COC(=O)[C@@]12CCCCC=C1N(CCc1ccc(Cl)cc1)C(=O)[C@H]2CC(=O)NCCc1ccccc1OC ?
SMARCA2 act: -3

How did C(=N\Nc1nc2ccccc2[nH]1)/C1CCCCC1 do in these assays?
Vif imaging: 3; SMARCA2 act: 1; SR-BI uptake up: -8; SR-BI HDL uptake: 8; TAG inh: 74*; H9c2 TAG conf: 10

Results for Cc1ccc(C2c3c(n[nH]c3C(C)C)C(=O)N2c2ccccc2)cc1 (stereo not given) ?
SMARCA2 act: -6

Results for COc1ccc(C(CCN2CCCC(C)C2)c2c(OC)cc(OC)c3c(-c4ccccc4)cc(=O)oc23)cc1 (stereo not given) ?
Vif imaging: -7; SMARCA2 act: 0; SR-BI uptake up: -1; SR-BI HDL uptake: 1; TAG inh: 103

What do the screens show for `Cc1onc(-c2ccc(Cl)cc2Cl)c1-c1csc(N/N=C/c2ccccc2Cl)n1`?
Vif imaging: 0; SMARCA2 act: 0; SR-BI uptake up: -49; SR-BI HDL uptake: 49; TAG inh: 57*; H9c2 TAG conf: 38

Results for COc1cccc(NC(=O)C2CCCN2C(=O)NC2CCC(C)CC2)c1 (stereo not given) ?
SMARCA2 act: -4

How did COc1cc(-c2nnc3n2N=C(c2ccccc2)CS3)cc(OC)c1OC do in these assays?
Vif imaging: 5; SMARCA2 act: -2; SR-BI uptake up: -32; SR-BI HDL uptake: 32; TAG inh: 90*; H9c2 TAG conf: 66*

What do the screens show for `COc1ccc(-c2cc(C(F)F)n3ncc(C(=O)Nc4cccc(S(=O)(=O)N5CCOCC5)c4)c3n2)cc1`?
Vif imaging: -6; SMARCA2 act: -2; SR-BI uptake up: -31; SR-BI HDL uptake: 31; TAG inh: 58*; H9c2 TAG conf: 50*
